Hits are enriched below; roughly 1.9% of the tested compounds scored in any of these assays.
V-ATPase pH: regulators of yeast V-ATPase proton transport; S. cerevisiae, pHLuorin cytosolic pH fluorescence; response, % at 10 µM; 350,000 tested, 0.37% active; AID 504577; in the data active means response mostly above about 7.3%, no sharp cut-off; inactive means mostly below about 5.4%; further: actives read high
Rce1 inh: inhibitors of yeast Ras-converting enzyme. 290,000 tested, 0.27% active. AID 2563. Q03530. calls only. yeast membranes, quenched prenylated peptide cleavage fluorescence;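 active means fall in fluorescence gain of 50% or more versus controls, with final raw signal at or below 3038400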;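 further: plate controls were neutral control wells for no effect and wells lacking membranes for full effect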
Target sequence (Q03530 whole entry, looked up): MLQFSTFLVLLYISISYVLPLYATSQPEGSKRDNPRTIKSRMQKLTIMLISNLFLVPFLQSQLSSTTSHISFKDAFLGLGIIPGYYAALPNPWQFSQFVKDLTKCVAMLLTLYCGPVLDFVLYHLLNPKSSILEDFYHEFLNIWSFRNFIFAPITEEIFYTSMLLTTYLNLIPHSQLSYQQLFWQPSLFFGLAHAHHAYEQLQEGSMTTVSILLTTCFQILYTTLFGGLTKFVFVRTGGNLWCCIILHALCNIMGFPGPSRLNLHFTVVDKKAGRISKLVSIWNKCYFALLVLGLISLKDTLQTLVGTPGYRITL
T cell modulator: T cell immune modulators affecting CD8 T cell-vesicle binding; 2C CD8+ T cell-vesicle binding, flow cytometry; stronger effect = lower value; 330,000 tested, 0.068% active; response (vesicle binding), % at 7 µM;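 active means response, share of CD8 T cells binding vesicles, and their 90th percentile fluorescence all below set limits, cut at about 80% in these data, passing the limit was not always enough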;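 further: values below 100% mean blocked vesicle binding to the CD8+ T cells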
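System: murine 2C transgenic CD8+ T lymphocytes; also added: QL9-loaded Drosophila micro-vesicles; times: binding 1.5 h at 37 °C; measured by: flow cytometry, PE anti-B7-1 (FL2) versus Alexa647 anti-CD8 (FL8), PFA-fixed; control set: Peptide-free naked vesicles (low) and QL9 vesicles with 0.7% DMSO vehicle (high)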
MIN6 prolif: induces beta-cell replication in MIN6 cells. AID 2380. proliferation, % at 10 µM. 330,000 tested, 0.29% active. MIN6 cells proliferation, ATPlite luminescence, 48 h; cells starved in 0.2% serum; 100% = growth in 10% serum;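 active means compounds whose signal lies at least 3.5 SD above the mean of all wells on their plate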;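 further: 0% = DMSO-treated cells in low-serum medium and 100% = 10% serum control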
proKLK7 act: activators of human kallikrein-7 zymogen; AID 652039; purified proKLK7, EDANS-DABCYL substrate fluorescence; 100% is mature enzyme control, 0% vehicle; activation, % at 7 µM; P49862; 370,000 tested, 0.9% active;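 active means activation above the mean of all tested compounds plus 3 SD, computed per campaign excluding outliers beyond control limits, cut at about 13% in these data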
Target sequence (P49862 whole entry, looked up): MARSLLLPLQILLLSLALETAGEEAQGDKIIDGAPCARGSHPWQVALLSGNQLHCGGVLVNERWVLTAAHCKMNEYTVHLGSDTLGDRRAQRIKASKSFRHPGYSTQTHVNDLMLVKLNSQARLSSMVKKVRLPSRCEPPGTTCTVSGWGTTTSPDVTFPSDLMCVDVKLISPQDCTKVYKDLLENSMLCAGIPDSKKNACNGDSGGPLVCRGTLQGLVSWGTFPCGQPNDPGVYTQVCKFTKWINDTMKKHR
Yeast superoxide: yeast age-related superoxide inhibition as caloric restriction mimetic; S. cerevisiae aged cells, superoxide DHE fluorescence; stronger effect = lower value; superoxide response (% of plate mean), % at 10 µM; 330,000 tested, 0.18% active;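 active means superoxide response under a set limit, about three screen SD below normal, cut at about 65% in these data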;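 further: yeast aged for seven days with compound at 30 °C before DHE staining; 100% = average MFI of all compound-treated wells on the plate with controls excluded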
V-ATPase pH SP: yeast V-ATPase proton transport regulation; shares compounds with V-ATPase pH; S. cerevisiae pHLuorin cytosolic pH; response, % at 10 µM; 980 tested, 2% active; in the data active means response above about 24%;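 further: plate controls were vehicle wells for no effect and positive control wells for full effect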
* = called active by the depositor; i = inactive; . = no result shown.

SMILES	V-ATPase pH	Rce1 inh	T cell modulator	MIN6 prolif	proKLK7 act	Yeast superoxide	V-ATPase pH SP
Cc1ccc(-c2cc(C(=O)N/N=C/c3c(C)nn(C)c3C)c3ccccc3n2)cc1C	12.1*	i	311.5	-2.0	-128.9	98.0	-6.5
O=C(Nc1cc2c(cc1Br)OCCCO2)c1cccnc1	9.4*	.	641.7	3.5	-0.8	98.9	6.3
CC1CN(C(=O)c2ccc(C(=O)c3ccccc3)cc2)CC(C)O1 (configuration not stated)	10.6*	i	260.4	0.9	0.3	97.6	-1.7
CC(c1ccco1)N(C(=O)C12CC3(C)CC(C)(CC(C)(C3)C1)C2)c1ccccn1 (configuration not stated)	12.7*	.	367.1	-4.0	-0.4	108.0	-2.9
O=C(/C=C/c1ccccc1)N1CCN(c2ccc([N+](=O)[O-])c(N3CCOCC3)c2)CC1	-2.4	i	194.5	-3.8	0.6	94.8	.
O=C(Nc1cccc(C(F)(F)F)c1)Nc1nnc([C@@H]2C[C@H](O)[C@@H](CO)O2)s1	.	.	.	.	-0.1	.	.
O=c1c2cc(N3CCOCC3)ccc2[nH]c(=S)n1Cc1ccc(Cl)cc1	2.6	i	449.0	-4.8	-3.7	88.8	.
COc1cc(-c2ccc3c(=O)c4ccccc4n(C)c3c2)cc(OC)c1OC	-3.0	i	104.1	-1.4	-8.2	95.6	.
COc1ccc(CCN2C(=O)C3C4CC(C5C(C(N)=O)=NOC45)C3C2=O)cc1OC (configuration not stated)	15.4*	i	532.8	-0.6	0.1	107.0	1.4
Cn1nc(C(=O)N2CCN(c3ccc(Cl)cc3)CC2)c2c1-c1ccccc1S(=O)(=O)C2	8.6*	i	330.3	-1.9	0.5	116.9	-6.2
CN(C(=O)CSc1nc(N)c2c3c(sc2n1)CSC(C)(C)C3)c1ccccc1	9.8*	i	215.7	-4.1	-4.7	100.3	0.3
CCOC(=O)Cn1c(-c2ccc(Cl)nc2)nc2ccccc21	0.3	i	101.0	-1.6	0.9	97.0	1.1
CCCCN(C)CCN1C(=O)C2C(C(=O)Nc3ccc(OC)cc3)C3C=CC2(O3)C1C(=O)NC1CCCCC1 (configuration not stated)	0.6	.	233.3	-2.2	-0.5	92.0	.
CCc1noc(C)c1C(=O)N1CCN(S(=O)(=O)c2cccs2)CC1	7.1*	i	280.5	0.1	0.0	102.1	0.9
Cc1ccc(Nc2nnc(C)c3ccccc23)c(C)c1	12.4*	i	134.9	-1.3	0.8	93.6	9.1
O=C(NCC1CC1)C1(C(F)(F)F)CC(CCc2ccccc2)CCCO1 (configuration not stated)	10.0*	i	224.5	-5.1	-0.2	102.6	-0.4
O=C(N[C@H](C(=O)N1CCC[C@H]1C(=O)NC1CCCC1)C1CCCCC1)c1nccs1	.	.	.	.	-0.4	.	.
COC(C[C@H](O)C[C@@H](O)[C@H](C)OCc1ccccc1)OC	0.1	i	.	0.9	0.1	.	.
Cc1cc(NC(=O)C(C)SCC(=O)Nc2cc(C(F)(F)F)ccc2N2CCOCC2)no1 (configuration not stated)	-0.1	i	489.6	-3.0	0.0	98.6	.
O=C(Nc1ccc2[nH]c(=O)[nH]c2c1)c1cccc([N+](=O)[O-])c1	8.9*	i	138.5	-1.1	0.4	102.2	-1.3
Cn1c(=O)c(-c2cc(Br)ccc2N)nc2ccccc21	-0.7	i	216.1	-2.9	0.2	109.2	4.8
COc1ccccc1NS(=O)(=O)c1cc(C)ccc1C	0.7	i	119.6	-1.5	-0.3	102.0	.
Nc1ccc(-c2c3ccc(=O)cc-3oc3cc(O)ccc23)cc1C(=O)O	-3.4	i	329.4	0.6	5.0	111.5	.
COc1ccc(Cl)cc1NC(=S)NCCSc1ccc(C)cc1	7.6*	i	420.4	-6.4	0.1	106.5	4.1
O=C(Nc1ccccc1C(=O)Nc1ccncc1)c1cccc([N+](=O)[O-])c1	12.6*	i	315.4	-2.4	0.3	102.8	0.0
SMILES	V-ATPase pH	Rce1 inh	T cell modulator	MIN6 prolif	proKLK7 act	Yeast superoxide	V-ATPase pH SP
O=C1CN(C(=O)COc2ccc(Br)cc2Br)c2ccccc2N1	8.8*	i	287.8	-1.6	-0.1	114.1	2.5
CC(C)(C)OC(=O)NCC(=O)NNC(=O)C(C(=O)OCc1ccccc1)c1ccccc1 (configuration not stated)	8.8*	.	363.4	0.8	0.0	96.8	-0.7
O=c1c2[nH]c3ccc(F)cc3c2ncn1Cc1ccncc1	-0.7	i	469.9	1.5	0.6	106.8	.
COc1cc(NC(=S)NC(=O)c2ccccc2F)ccc1NC(=O)c1ccco1	54.4*	i	437.2	-2.0	-0.1	101.9	1.6
CCn1nnc(NC(=O)c2ccc(-c3ccc(Cl)cc3)o2)n1	7.1*	i	427.1	-0.8	2.1	91.2	1.7
O=C(c1cc2c(s1)-c1ccccc1OC2)N1CCN(c2ccccc2)CC1	-3.6	i	142.5	-1.6	-5.2	88.2	.
Cc1cc(NCc2ccccn2)n2c(nc3ccccc32)c1C#N	-3.2	i	.	.	-2.4	.	.
NC(=O)C1CCN(CC(=O)Nc2ccc(S(=O)(=O)N3CCOCC3)cc2)CC1	-4.0	i	249.2	-2.8	0.1	101.6	.
O=C(N/N=C/c1ccccc1)c1[nH]ncc1Br	2.1	i	282.5	0.0	-0.4	93.8	.
CN(C)/C=N/c1sc2c(c1C#N)CCCC2	11.4*	i	379.0	0.8	-0.1	106.2	4.6
O=C(CSc1nc2ccccc2c(=O)n1NC(=O)Cc1ccccc1)NCc1ccccc1	14.6*	i	326.6	-1.1	0.3	110.6	1.6
Cc1cc(C)cc(NC(=O)CN2CCN(c3ccccn3)CC2)c1	-0.2	i	169.6	2.7	0.2	89.4	.
COC(=O)C1CN(CC(C)C)CCS(=O)(=O)N1Cc1ccc(C(F)(F)F)cc1 (configuration not stated)	.	.	.	.	0.6	.	.
COc1cc(-c2nc(-c3cccc(C)c3)no2)cc(OC)c1OC	8.1*	i	269.3	-3.4	0.8	90.1	0.0
CCN(c1cccc(C)c1)S(=O)(=O)c1ccc2c3c(cccc13)C(=O)N2	-3.7	i	224.8	-1.3	-1.4	100.2	.
CCOC(=O)CCC(=O)Nc1ccccc1C(N)=O	7.7*	i	342.8	-3.1	-0.3	96.9	-7.7
CCOC(=O)Cn1c(=O)cnc2ccccc21	2.6	i	486.8	2.5	0.2	87.0	-3.9
COc1cccc(/C(N)=N/OC(=O)Cc2ccccc2[N+](=O)[O-])c1	13.8*	i	239.9	-0.9	0.6	83.6	-0.2
CCOC(=O)c1c(C)[nH]c(C)c1C(=O)COC(=O)/C=C/c1ccc(OC(F)F)cc1	10.2*	i	248.2	-1.9	0.3	90.5	3.7

Compound activity from PubChem.
